Data as given in ChEMBL document CHEMBL4513216, “Probing the Open Global Health Chemical Diversity Library for Multistage-Active Starting Points for Next-Generation Antimalarials” (ACS Infect Dis, 2020).

Assay: Toxicity liver stage against HepG2, at 10uM
Assay type: cell-based
Parameters: test concentration 10 uM, cell line HepG2-A16-CD81EGFP
Conditions: human, HepG2-A16-CD81EGFP cells; read-out: INHIBITION
Outline: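 Uninfected HepG2-A16-CD81EGFP cells, 3 × 10^3 per well, 1536-well, plated on prespotted compound at 10 μM final, parasite-free screening media added to match infected plates; puromycin 10 μM positive, DMSO 0.5% negative; run in parallel with 48 h PbLuc assay at 37 °C, 5% CO2; viability by CellTiter-Glo luminescence, normalized to controls.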

Row | Compound | cytotoxicity at 10 µM [%]
1 | COC(=O)[C@@H](NC(=O)Nc1ccc(C(C)=O)cc1)C(C)C | 10.1
2 | COC(=O)c1cccc(C(=O)NCc2ccc(C)o2)n1 | 11.5
3 | Cc1cc(=O)n2nc(CNc3cc(Cl)ccc3C)nc2[nH]1 | -5.64
4 | COc1ccc(NC(=O)c2cnc(N3CCN(C)CC3)nc2C)cc1 | -3.45
5 | CN1CCC(N(C)C(=O)c2cnn(-c3cc(F)ccc3F)c2N)CC1 | -8.47
6 | COCCn1cc(CCC(=O)Nc2c(C)nn(C)c2C)c2ccccc21 | -177
7 | Cc1nc(N2CCOCC2)nc2c1CCN(C(=O)N1CCCC1)CC2 | 0.64
8 | CS(=O)(=O)N1C[C@@H](C(=O)Nc2cnccn2)C[C@H]2OCC[C@H]21 | 17.3
9 | CCN(CC)c1ccc2ccc(C(=O)O)cn12 | 1.42
10 | Cc1nnn2c1COC(CNCc1ccncc1)C2 (centres undefined) | 7.48
11 | CS(=O)(=O)N1C[C@@H]2COC[C@@H](CC(=O)N3CCCO3)[C@@H]2C1 | 11.1
12 | CN(C)C(=O)COCc1ncn2c1CN(c1ncc(F)cn1)CCC2 | 6.01
13 | CC(C)C(=O)N1CCCC12CCCN(C(=O)c1ccno1)C2 (centres undefined) | 5.35
14 | Cc1nnc([C@@H]2CCO[C@@H]3CCN(C(=O)Cc4ccccn4)C[C@@H]32)o1 | 10.1
15 | Cn1cc(CN2CCO[C@H]3CN(Cc4ccco4)C[C@H]32)cn1 | -140
16 | c1cncc(COCC2CN(Cc3ccncc3)Cc3ccnn3C2)c1 (centres undefined) | -135
17 | O=c1[nH]nc2c(S(=O)(=O)N3CCN(c4ccc(F)cc4)CC3)cccn12 | 11.8
18 | CCNC(=O)Cc1n[nH]c(-c2cncc(Br)c2)n1 | 1.2
19 | CCC1=NC(SCC(=O)c2ccc(C)cc2)c2cc(CC)sc2N1 (centres undefined) | 9.76
20 | CCCN(CCC)C(=O)Cn1c(SC)nc2ccsc2c1=O | 3.88
21 | Cn1nccc1C(=O)N1CCOC(Cc2cccnc2)C1 (centres undefined) | -7.95
22 | CC(=O)N1CCCC1c1nccnc1Nc1cccc(C)n1 (centres undefined) | 1.31

Row | Compound | cytotoxicity at 10 µM [%]
23 | O=C(COc1cc(Cl)cc(Cl)c1)NCc1nncn1C1CC1 | -11.5
24 | CCCc1nc(CN(CCO)Cc2cc(Br)ccc2F)no1 | -5.1
25 | CN(CCO)Cc1cc(=O)n2cc(Br)ccc2n1 | -6.69
26 | CCSCc1ccnc(NC(=O)C2CCOC2)c1 (centres undefined) | 0.841
27 | O=C(Nc1ccc(-n2ccc(C(=O)O)n2)cc1)c1ccccc1 | -139
28 | Cc1nn(C)c(C)c1C(=O)N1CCN(C(=O)CC2CCCCC2)CC1 | -2.55
29 | CCOc1cccc(CNc2cnn(CC(C)C)c2CC)c1 | 2.93
30 | COC(=O)CCNC(=O)c1c[nH]cc1-c1cccc(OC)c1 | 4.89
31 | CC(NC(=O)NCCn1ccnc1)c1nncn1C (centres undefined) | -8.92
32 | CC(C)COC(=O)N1CCCN(Cc2nnc(C(C)(C)C)o2)CC1 | 11.1
33 | CCCc1nc(CN2CCCC2Cn2cccn2)cs1 (centres undefined) | -4.45
34 | CSC(C)C(=O)NCCC(=O)N1CCN(c2ccccn2)CC1 (centres undefined) | 3.05
35 | Cc1cccc(C(=O)Nc2cccc3c2C(=O)NC3)n1 | 1.14
36 | Cc1ccc(C(=O)N2CCN(c3ccnc4ccsc34)CC2)o1 | 38.7
37 | NC(=O)NC(=O)CNC1(c2ccc(Cl)cc2)CCCC1 | 15.7
38 | O=C(CCN1C(=O)CCC1=O)Nc1ccc(OCC(F)(F)F)nc1 | -13.4
39 | N#CCc1ccc(OCC(=O)NS(=O)(=O)c2ccc(Cl)s2)cc1 | 6.41
40 | COc1ccc(COCC(O)CN(C)c2ccc(C)cc2C)cc1 (centres undefined) | 1.6
41 | CCC(C)(NCc1ncc(C(C)C)o1)c1nccs1 (centres undefined) | 18.9
42 | CC(=O)N1CCC(NC(=O)NCCCc2cn[nH]c2C)CC1 | -4.2
43 | Cc1cnn(CC2CCCN2C(=O)Cc2cn3ccsc3n2)c1 (centres undefined) | -10.1
44 | CN(Cc1cccc(OC(F)(F)F)c1)C(=O)c1ccncc1F | 3.76

Row | Compound | cytotoxicity at 10 µM [%]
45 | COCc1ccccc1NC(=O)[C@@H]1CCCN1C(=O)c1ccco1 | -6.34
46 | O=C(NCCOc1ncc(Cl)cc1Cl)c1ccncc1 | 7.18
47 | Cc1nc(CN2CCC3(C2)CN(C(=O)c2conc2C)C3)cs1 | -105
48 | O=C1[C@H]2CN(Cc3ccoc3)C[C@@H]2CCN1Cc1cccnc1 | -71.5
49 | CCOCc1ncn2c1CN(C(=O)c1ccoc1)CC2 | -72.6
50 | O=C(c1cccs1)N1CCCn2cnc(COCC3CC3)c2C1 | -81.3
51 | Cn1cc(C2COC3(CCN(C(=O)Cn4cccn4)CC3)C2)cn1 (centres undefined) | 2.7
52 | O=C(c1ccoc1)N1CCCn2cnc(COCC3CC3)c2C1 | 2.47
53 | Cc1cncc(C(=O)N2Cc3ccccc3C3(CCN(C)CC3)C2)c1 | 4.37
54 | Cc1ccc(C(=O)N2C[C@H]3CCC[C@@]3(COCc3cccnc3)C2)s1 | 3.24
55 | c1ccc(-c2nc3c(c(NCc4nnc5n4CCC5)n2)CCNC3)cc1 | -3.71
56 | CCOc1ccc(CN(CCOC)C(=O)c2ccncc2Cl)cc1 | 5.82
57 | Cc1cnc(N2CCCC(c3ccccc3)C2)nc1-c1ncnn1C (centres undefined) | -1.79
58 | Cc1noc(C)c1CN(C)Cc1cnc(N2CCOCC2)nc1 | -2.28
59 | CC(C)(C)CCN1CCCC(Cn2cc(CCO)nn2)C1 (centres undefined) | -13.9
60 | Cc1nc[nH]c1CN1CCC(CNC(=O)c2cccc3cnccc23)C1 (centres undefined) | -10.1
61 | Cc1ccc(NC(=O)[C@H]2C[C@H](C(=O)O)CN(CC3CC3)C2)cn1 | 0.999
62 | CCNC(=O)[C@@H]1C[C@H](NC(=O)Cn2ccnc2)CN1Cc1ccsc1 | 5.89
63 | CN(Cc1ccncn1)C(=O)CCC(=O)NC1CCCC1 | -1.01
64 | Cc1ccc(-c2cccc(N3CCC(NC4CCOCC4)CC3)c2)cc1 | -12.3
65 | Cc1c(C(=O)NCC2CCN(Cc3ccco3)C2)[nH]c2ccccc12 (centres undefined) | 6.32
66 | Cc1sc2nc(CCN)nc(N3CCC(N4CCCC4)CC3)c2c1C | -51.6

Row | Compound | cytotoxicity at 10 µM [%]
67 | CSC(C)C(=O)N1CCC(Oc2cc(C)ccc2F)(C(=O)O)CC1 (centres undefined) | 2.88
68 | OC1(CNCCc2csc(-c3ncccn3)n2)CCNC1 (centres undefined) | -8.44
69 | CC(C)c1nccc(-c2nccn2CCS(C)(=O)=O)n1 | 4.68
70 | CC(C)N1CC2(CCC1=O)CCN(C(=O)c1cccc(F)c1F)CC2 | -18.5
71 | Cc1ccc(F)cc1-n1c(CCCN2CCOCC2)n[nH]c1=O | 7.32
72 | O=C(NC1CC1)c1cn(C2CCN(c3cc(C4CC4)ncn3)CC2)nn1 | 27.8
73 | Cc1ccc(CC(=O)N2CCCC(c3cc(C(N)=O)[nH]n3)C2)cn1 (centres undefined) | -14.2
74 | CC(C)(C)c1noc(CN2CCCCC2Cn2cncn2)n1 (centres undefined) | -2.4
75 | O=C(CN1CCc2c(ncn2C2CC2)C1)NC1CCN(C2CC2)CC1 | -8.44
76 | CC(C(=O)NCc1cccc(N2CCCC2=O)c1)S(C)(=O)=O (centres undefined) | 2.66
77 | CCNC(=O)N(C)C(c1cccc(F)c1)c1ccccn1 (centres undefined) | -11.6
78 | COc1ccc(C(=O)N2CCCCC2c2nc(C)cs2)nn1 (centres undefined) | -6.77
79 | Cc1ccccc1CN1CCN(Cc2nccn2C)CC1 | -10.1
80 | Cc1nccn1CC1CCCN1S(=O)(=O)Cc1ccccc1 (centres undefined) | -18
81 | CC(O)CN1CCN(C(=O)c2ccc(N(C)C)nc2)CC1 (centres undefined) | -9.78
82 | N#Cc1ccccc1OCCN1CCn2c(nnc2C2CC2)C1 | 2.94
83 | O=C(Cc1csc(-c2nnc[nH]2)n1)N1CCCC1Cn1cccn1 (centres undefined) | -2.48
84 | CCCc1nc(CN2CCCC(Cn3cncn3)C2)no1 (centres undefined) | -4.02
85 | CC(NC(=O)CCOc1ccccc1Cl)c1nnc2n1CCC2 (centres undefined) | -6.46
86 | CC(NC(=O)CCn1cncn1)c1nnc2n1CCCCC2 (centres undefined) | -9.26
87 | Cc1cnn(CC2CCCN2C(=O)c2ccc3[nH]nnc3c2)c1 (centres undefined) | 1.03
88 | Cc1nc(C)n(CC2CCCN(CCNC(=O)OC(C)(C)C)C2)n1 (centres undefined) | 1.08

Row | Compound | cytotoxicity at 10 µM [%]
89 | NCc1ccccc1Sc1ccc(O)cc1 | 1.31
90 | Cc1ncsc1CN1C[C@@H]2COC[C@]2(C(=O)NCC2CC2)C1 | 5.38
91 | Cc1ccc(CN2CCC3(CC2)C(=O)N(CC(C)C)CCN3C)o1 | -0.508
92 | Cc1ccc(C(=O)N2CCC3(CC2)CC(c2cnn(C)c2)CO3)cn1 (centres undefined) | -69.5
93 | Cc1cnc(N2CC[C@H]3[C@H](C[C@@H](CN(C)C)N3C)C2)nc1 | 5.71
94 | CN(C)CCNC(=O)[C@H]1C[C@H]2CN(c3ncccn3)C[C@H]2N1C | 9.52
95 | Cc1ccc(N2CC3(COCCN(Cc4cccnc4)C3)OCC2=O)s1 (centres undefined) | 2.39
96 | Cc1cccc(CN2C[C@@H]3OCCN(CC(=O)N(C)C)[C@@H]3C2)c1 | -110
97 | Cc1ccoc1C(=O)N1Cc2c(Cn3ccnc3)nn(C)c2C1 | -68.5
98 | CCS(=O)(=O)NC[C@]12COC[C@H]1CN(Cc1cccc(OC)c1)C2 | -6.23
99 | COCCN1CCO[C@@H]2CN(Cc3cc(OC)cc(OC)c3)C[C@@H]2C1 | 38.8
100 | Cc1cc(C(=O)N2CC[C@H]3[C@H](C[C@@H](CN4CCCC4)N3C)C2)c(C)o1 | 9.97
101 | CC1=N[C@@]2(CC[C@@H]3CN(CC(C)C)C[C@@H]32)C(=O)N1CC(C)C | -79.6
102 | c1cncc(COC[C@H]2CC[C@H]3[C@H](CCN3Cc3nccs3)O2)c1 | -69.6
103 | c1ccc(OCc2nnc3n2CCN(CC2CC2)C3)nc1 | -0.945
104 | Cc1nnn2c1COC(CNCc1ccccn1)C2 (centres undefined) | 0.903
105 | CS(=O)(=O)N1CCC2(CC1)CN(CC1CCOC1)c1ccccc12 (centres undefined) | -108
106 | CCC(=O)N1Cc2nccn2CC(CN(C)Cc2cccnc2)C1 (centres undefined) | 3.55
107 | CS(=O)(=O)N1CC[C@H]2OCC[C@@]2(C(=O)NCc2ccccn2)C1 | -84.7
108 | O=C(C1CCCC1)N1CCC2(CC1)COCCN2CC1CC1 | 5.01
109 | CC(C)=CCN1C[C@@H]2CC[C@H]1CN(C(=O)c1ccc(S(N)(=O)=O)cc1)C2 | -5.96
